High-throughput results: PubChem BioAssay, several laboratories
D1 mod: allosterically modulates the human D1 dopamine receptor. P21728. HEK293 D1, CRE-luciferase, dopamine EC30 potentiation; actives deviate in either direction. B-score at 10 µM. hit rate 5.9% among 58,000. AID 641;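 active = luminescence count or its row- and column-corrected plate score outside the 99.7% band of the plate's sample wells, on either side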
AP ELISA ortho: orthogonal test for alternative complement pathway inhibitors; hit rate 0.08% among 62,000; AID 1235; inhibition, % at 5 µM; Human serum alternative complement pathway, LPS-coated ELISA, C3 deposition; tested in compound mixtures;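 active = inhibition above 30% in each of the two pooled mixtures holding the compound, so the lower value exceeds 30%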;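 note: 0% = serum in Mg-EGTA without compound and 100% = EDTA serum blank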
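Test system: human serum alternative complement pathway, C3 deposition on LPS-coated wells; also added: Plate-bound LPS; doses: 5 µM per compound in ten-compound mixtures; schedule: 1 h at 37 °C; detection: Anti-C3 ELISA, OD 450 nm; evaluation: percent inhibition of C3 deposition onto LPS; repeats: two pool placements per compound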
HEK293 NFkB inh: inhibitors of the PMA/ionomycin-induced NF-kB reporter in HEK293 cells. HEK-293 NF-kB luciferase reporter, luminescence. inhibition, % at 3 µM. hit rate 0.21% among 62,000. AID 465;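 active = inhibition above the mean of all tested compounds plus 3 SD, cut at about 40% in these data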;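 note: 0% = stimulated DMSO wells and 100% = 10 µM reference inhibitor 5653914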
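Signal: luciferase luminescence; Material: HEK-293 cells with stable firefly luciferase reporter driven by four HIV NF-kB elements; Probe or stimulus: PMA with ionomycin; Replication: tested once; Times: 1 h compound pretreatment, then 16 h stimulation at 37 °C, 5% CO2; Benchmarks: DMSO and 10 µM reference inhibitor; Evaluation: per-plate % inhibition versus controls.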
E coli RNAP: blocks E. coli RNA polymerase transcription; P0A8V2; fluorescence transcription assay; inhibition, %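 (tested at 10 µM)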; hit rate 0.2% among 62,000; in the data active = inhibition above about 20%;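 note: 0% = enzyme without compound and 100% = no enzyme blank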
DAT uptake mod: changed human dopamine transporter uptake under cocaine IC80; Q01959; LLC-PK1 hDAT cells, [14C]-dopamine uptake with cocaine IC80; actives deviate in either direction; B-score at 10 µM; hit rate 1.3% among 110,000; AID 449768;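 active = Z score or B-score, a plate-position-corrected score, falls beyond the plate's 99.7% confidence bounds, in either direction; inactive = both scores lie inside the 99.7% bounds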;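 note: scored against the spread of the other compound wells on the same plate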
Target sequence (Q01959 whole entry, looked up): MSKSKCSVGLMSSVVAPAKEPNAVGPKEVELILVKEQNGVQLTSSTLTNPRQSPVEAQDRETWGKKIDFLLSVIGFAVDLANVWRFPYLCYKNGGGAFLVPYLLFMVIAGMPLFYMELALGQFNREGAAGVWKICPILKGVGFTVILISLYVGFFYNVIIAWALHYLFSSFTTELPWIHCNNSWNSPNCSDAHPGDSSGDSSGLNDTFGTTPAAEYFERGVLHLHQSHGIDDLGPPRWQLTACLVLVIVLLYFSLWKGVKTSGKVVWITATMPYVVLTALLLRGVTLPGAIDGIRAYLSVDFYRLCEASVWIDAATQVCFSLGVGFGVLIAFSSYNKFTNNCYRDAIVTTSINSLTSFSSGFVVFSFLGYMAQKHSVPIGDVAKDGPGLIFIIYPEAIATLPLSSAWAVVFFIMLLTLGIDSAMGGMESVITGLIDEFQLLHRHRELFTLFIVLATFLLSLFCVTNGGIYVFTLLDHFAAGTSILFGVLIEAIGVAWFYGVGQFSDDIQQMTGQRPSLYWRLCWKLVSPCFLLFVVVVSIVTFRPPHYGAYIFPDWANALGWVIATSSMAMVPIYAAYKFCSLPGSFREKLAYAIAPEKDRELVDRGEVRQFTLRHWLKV
D1 PAM confirm: D1 receptor (human) allosteric modulation, confirmed; shares compounds with D1 mod; HEK293 D1 CRE-luciferase, dopamine EC30 potentiation; hits give high values; luminescence at 10 µM; hit rate 88% among 2,200;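 active = luminescence in either of two replicates above the same-plate mean plus 3 SD of the low-dose dopamine control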
D1 no dopamine: secondary test of D1 modulators: activity without dopamine. luminescence at 10 µM. shares compounds with D1 mod. hit rate 0.8% among 1,900. AID 646. HEK293 D1 CRE-luciferase, luminescence, no dopamine; hits give high values; in the data active = luminescence above about 3900
Isoprot counter: isoproterenol response counter-screen activity for D1 modulators | shares compounds with D1 mod | HEK293 D1 CRE-luciferase, isoproterenol EC30 counter-screen | calls only at 10 µM | hit rate 63% among 2,200 | AID 647;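 active = luminescence in either replicate above plate mean of wells with a partly effective reference agonist dose plus 3 SD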;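 note: isoproterenol raises cAMP through native beta-adrenoceptor Gs so signal bypasses D1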
Active calls of the source: *; i = inactive; nt = no result given; + = active, no number. The full list was thinned out, with hits kept by preference.

SMILES | D1 mod | AP ELISA ortho | HEK293 NFkB inh | E coli RNAP | DAT uptake mod | D1 PAM confirm | D1 no dopamine | Isoprot counter
CCCCN(C)C(=O)c1cn(CC)c2ccc(S(=O)(=O)N(C)C)cc2c1=O | 3* | 10 | -3 | 5 | -0.48 | 5816 | 1512 | i
Cc1ccc(S(=O)(=O)Nc2cccc(C(=O)Nc3cc(C)ccn3)c2)cc1 | nt | nt | nt | nt | -0.39 | nt | nt | nt
CCOC(=O)c1c(C)[nH]c(C(=O)COC(=O)CSCC(=O)N(CC)CC)c1C | 0.031 | -5 | 17 | 2 | -0.31 | nt | nt | nt
Cc1ccc(NC2c3ncccc3C(=O)N2Cc2ccc(F)cc2)cc1 (stereo unspecified) | 7.5* | 18 | 9 | 5 | 0.25 | 10592* | nt | +
CCOC(=O)c1nn(-c2ccc(C)c(C)c2)c(=O)c2c(N)scc12 | nt | nt | nt | nt | -0.79 | nt | nt | nt
Cc1nc2ccc(CCO)cc2s1 | 6.4* | 9 | 21 | -3 | 0.27 | 7448* | 1588 | i
CCOC(=O)CSc1nnc(-c2ccco2)n1-c1ccc(C)cc1 | 4.3* | 20 | 11 | 7 | 0.016 | 5532 | nt | +
O=C(NC1CCCCC1)c1ccc(CNc2ccccc2)o1 | 1.7 | 14 | 8 | 0 | 0.68 | nt | nt | nt
CCCC(C(=O)NC1CCCC1)N(CCCN1CCOCC1)C(=O)c1snc(C(N)=O)c1N (stereo unspecified) | -0.62 | 0 | -6 | 0 | 1.1 | nt | nt | nt
O=c1n(S(=O)(=O)c2cccc3cccnc23)c2ccccc2n1S(=O)(=O)c1cccc2cccnc12 | nt | nt | nt | nt | -1.5 | nt | nt | nt
O=c1cc(-c2ccccc2Cl)c2c([nH]1)CCC2 | 0.19 | 5 | -9 | 8 | -0.41 | nt | nt | nt
C=CCc1c(C)nc(SC)nc1Nc1ccc(C(C)=O)cc1 | 4.1* | 19 | 2 | 5 | 1.3 | 10112* | 1672 | +
CC1(C)CC(=O)C2=C(C1)Oc1nc3ccccc3cc1C2C(C#N)C#N (stereo unspecified) | nt | nt | nt | nt | -0.41 | nt | nt | nt
CCOC(=O)c1cn(-c2ccccc2)nc1-c1cccnc1 | 23* | 10 | -3 | 10 | 0.85 | 27848* | 1528 | +
CCOC(=O)c1sc2ccc(S(=O)(=O)N3CCCCC3)cc2c1N | 1.5 | 6 | 7 | 7 | -0.04 | nt | nt | nt
CCOC(=O)c1c(NC(N)=O)sc(C)c1C | 6.7* | -4 | 19 | 8 | -0.46 | 11700* | 1768 | +
Cc1ccc(NC2c3ncccc3C(=O)N2C2CCCCC2)cc1 (stereo unspecified) | 11* | 4 | 14 | 6 | -0.73 | 13584* | nt | +
COc1cccc(C(=O)NCc2nnc(SCC(=O)Nc3nccs3)n2-c2ccccc2)c1 | -0.73 | 17 | 5 | 5 | -0.71 | nt | nt | nt
CCN(CC)CCNC(=O)C1c2ccccc2C(=O)N(CCOC)C1c1ccc(F)cc1 (stereo unspecified) | nt | nt | nt | nt | -0.29 | nt | nt | nt
N#Cc1nc(-c2ccco2)oc1NCc1ccco1 | 9.5* | 4 | 20 | 4 | -1.3 | 13820* | 1564 | +
CNC(=O)c1[nH]cnc1C(=O)Nc1ccc(C)cc1 | nt | nt | nt | nt | 0.23 | nt | nt | nt
CCOCCCNC(=O)CN(Cc1ccc(Cl)cc1)S(C)(=O)=O | 0.43 | 15 | 2 | 3 | -0.085 | nt | nt | nt
CCOCCn1c(SCCc2ccccc2)nc2c1c(=O)[nH]c(=O)n2C | 0.51 | 2 | 11 | -7 | -0.0081 | nt | nt | nt
CCOC(=O)N1CCN(C(=O)c2ccc3c(c2)sc2nc(-c4ccc(OC)cc4)cn23)CC1 | nt | 10 | 7 | 2 | 0.081 | nt | nt | nt
CCn1c(SCC(=O)Nc2cccc(NC(C)=O)c2)nnc1C(C)C | -0.36 | 7 | 18 | 3 | 0.94 | nt | nt | nt
C/C=C/Cn1c(SCCCc2ccccc2)nc2c1c(=O)[nH]c(=O)n2C | 6.3* | 7 | -1 | 4 | 0.63 | 8184* | 1456 | i
Cc1nnc2c(NC(C)C)nc3ccccc3n12 | 16* | nt | nt | 10 | -0.31 | 12020* | 1592 | +
COc1cccc(-c2nnc(NC(=O)c3ccc(S(=O)(=O)N4CC(C)OC(C)C4)cc3)o2)c1 (stereo unspecified) | 2.8* | 11 | 29 | 1 | nt | 5492 | 1692 | i
